Measured values from ChEMBL document CHEMBL5247673, “Discovery of Small Molecules Targeting the Frameshifting Element RNA in SARS-CoV-2 Viral Genome” (ACS Med Chem Lett, 2023).

Legend:
MCF7 = experiment: (§1) Inhibition of programmed -1 ribosomal frameshifting in human MCF7 cells harboring pCherryGFP-CoV2-WT plasmid assessed as inhibition of GFP expression incubated for 30 mins by fluorescence microscopic analysis; format: functional, cell-based
Method in brief: (§2)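 MCF-7 cells were treated with compound at various concentrations and transfected with an mCherry–FSE–GFP reporter: WT, a stop-codon negative control, or an in-frame no-FSE plasmid. GFP expression was the read-out, compared with a DMSO (0 μM) control. Data are mean ± SD of three independent experiments.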

[1] = as §1; format: functional, cell-based; conditions: MCF7, 0.5 h; method in brief: as §2
[2] = Inhibition of programmed -1 ribosomal frameshifting in human MCF7 cells harboring pCherryGFP-CoV2-WT plasmid assessed as inhibition of GFP expression at 50 uM incubated for 30 mins by fluorescence microscopic analysis; format: functional; conditions: MCF7, 0.5 h; method in brief: as §2

Structure (SMILES): COc1ccc(-c2nc(NCCN3CCOCC3)c3ccccc3n2)cc1
- inhibition (MCF7): Dose-Dependent Effect

Structure (SMILES): CCNCC1CCN(c2c(F)cc3c(=O)c(C(=O)O)cn(CC)c3c2F)C1 (stereo not drawn) [MERAFLOXACIN]
- IC50 [1]: 33.5 µM

Structure (SMILES): COc1ccc(-c2nc(NCCN3CCOCC3)c3cc(OC)ccc3n2)cc1
- inhibition at 50 µM [2]: 50%
